Source: ChEMBL document CHEMBL1147021, “Novel indole inhibitors of IMPDH from fragments: synthesis and initial structure-activity relationships” (Bioorg Med Chem Lett, 2006)
Converted amounts (≈) assume the structure as drawn.

Tests used:
[1] = Apparent permeability in Caco-2 cell from basolateral to apical; type: ADME, cell-based; conditions: human
Procedure, shortened: (§1)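 Caco-2 monolayers (10-21 day culture, passage 30-40), confluence confirmed by TEER; medium replaced by HBSS pH 7.4. Test compound 1 µM, cassetted with 2 reference compounds (10 µM), added apically or basolaterally (n = 4); 2 h at 37 °C, 5% CO2. Receiver side analysed by LC-MSMS; Papp normalised to the known Papps of the reference compounds.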

[2] = Distribution coefficient Log D of compound at pH 7.4; type: physicochemical; conditions: octanol/water
Procedure, shortened: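 Compound (1–2 mg) shaken for 1 h at 750 osc/min with octanol and pH 7.4 phosphate buffer (0.1 M KH2PO4/NaOH), each presaturated with the other for 18 h. Both layers filtered through 0.2 µm PTFE and analysed by HPLC. Log D taken as log of normalised peak area in octanol over that in buffer.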

[3] = Apparent permeability in Caco-2 cell from apical to basolateral; type: ADME, cell-based; conditions: human; procedure, shortened: as §1
[4] = molecular target: T1, Inosine-5'-monophosphate dehydrogenase 2 (Homo sapiens, UniProt P12268); test: Inhibition of IMPDH2
[5] = molecular target: T1, Inosine-5'-monophosphate dehydrogenase 2; test: Inhibition of IMPDH2 at 30 uM
[6] = tested on: PBMC; test: Antiproliferative activity against PBMC; type: functional, cell-based; conditions: Homo sapiens
[7] = Aqueous solubility at pH 5; type: physicochemical
Procedure, shortened: (§2)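 Solid compound (0.5 mg) shaken in 150 mM phosphate buffer at room temperature for 90 min, then filtered. Filtrate concentration measured by HPLC (UV 254 nm) against a three-point calibration curve made from DMSO stocks. Done in duplicate at pH 7.4 and pH 5.0.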

[8] = Aqueous solubility at pH 7.4; type: physicochemical; procedure, shortened: as §2

## Cn1cc(C#N)c2ccccc21
[1]
  Papp B→A: 37.4 ×10⁻⁶ cm/s
[2]
  logD: 2.3
[3]
  Papp A→B: 36.7 ×10⁻⁶ cm/s

## O=C(NOCc1ccccc1)Nc1cccc2c(-c3ccncc3)c[nH]c12
[4]
  IC50: 1.36 µM

## CONC(=O)Nc1ccc2c(-c3ccncc3)c[nH]c2c1
[4]
  IC50: 1.11 µM

## Cn1cc(C#N)c2ccc(NS(=O)(=O)c3ccccc3)cc21
[4]
  IC50: 7.68 µM

## CN(C(=O)Nc1ccc2c(C#N)c[nH]c2c1)c1ccccc1
[4]
  IC50: 15.4 µM

## N#Cc1c[nH]c2cc(Nc3nc4ccccc4o3)ccc12
[5]
  Inhibition: 48%

## CN(C(=O)Nc1ccc2c(-c3ccncc3)c[nH]c2c1)c1ccccc1
[4]
  IC50: 0.084 µM
[1]
  Papp B→A: 6.7 ×10⁻⁶ cm/s
[6]
  IC50: 12 µM
[2]
  logD: 2.93
[7]
  solubility: 42 µg/mL (≈ 123 µM)
[3]
  Papp A→B: 14.3 ×10⁻⁶ cm/s

## Cn1cc(C#N)c2cccc(Nc3nc4ccccc4o3)c21
[4]
  IC50: 58.4 µM

## c1ccc(-c2ccc3c(-c4ccncc4)c[nH]c3c2)cc1
[4]
  IC50: 0.456 µM
[6]
  IC50: 10 µM

## CN(C(=O)Nc1cccc2c(-c3ccncc3)c[nH]c12)c1ccccc1
[4]
  IC50: 19.5 µM

## CCn1cc(C#N)c2ccc(NS(=O)(=O)Cc3ccccc3)cc21
[5]
  IC50: Not Active

## Cc1[nH]c2cc(NC(=O)N(C)c3ccccc3)ccc2c1-c1ccncc1
[4]
  IC50: 0.128 µM

## CCOC(=O)c1ccc2c(-c3ccncc3)c[nH]c2c1
[4]
  IC50: 0.586 µM

## N#Cc1c[nH]c2c(OCc3ccccc3)cccc12
[5]
  IC50: Not Active

## CN(C(=O)Nc1ccc2c(C#N)cn(C)c2c1)c1ccccc1
[4]
  IC50: 17 µM

## Cn1cc(C#N)c2ccc(NC(=O)Nc3ccccc3)cc21
[4]
  IC50: 0.722 µM
[6]
  IC50: 14 µM

## O=S(=O)(Nc1cccc2c(-c3ccncc3)c[nH]c12)c1ccccc1
[4]
  IC50: 6.21 µM

## N#Cc1c[nH]c2cc(OCc3ccccc3)ccc12
[4]
  IC50: 71.8 µM

## CNOC(=O)Nc1ccc2c(C#N)cn(C)c2c1
[4]
  IC50: 4.04 µM

## Cn1cc(C#N)c2ccc(NS(=O)(=O)Cc3ccccc3)cc21
[4]
  IC50: 21 µM

## CN(C(=O)Nc1cccc2c(C#N)cn(C)c12)c1ccccc1
[4]
  IC50: 7.85 µM

## Cc1[nH]c2cc(NS(=O)(=O)c3ccccc3)ccc2c1-c1ccncc1
[4]
  IC50: 0.222 µM

## c1ccc2c(-c3ccncc3)c[nH]c2c1
[1]
  Papp B→A: 23.9 ×10⁻⁶ cm/s
[6]
  IC50: 28 µM
[2]
  logD: 2.81
[3]
  Papp A→B: 26.2 ×10⁻⁶ cm/s

## O=S(=O)(Nc1ccc2c(-c3ccncc3)c[nH]c2c1)c1ccccc1
[4]
  IC50: 0.364 µM
[1]
  Papp B→A: 9.3 ×10⁻⁶ cm/s
[6]
  IC50: 14 µM
[2]
  logD: 2.01
[7]
  solubility: 8 µg/mL (≈ 22.9 µM)
[3]
  Papp A→B: 6.5 ×10⁻⁶ cm/s

## O=C(NOCc1ccccc1)Nc1ccc2c(-c3ccncc3)c[nH]c2c1
[4]
  IC50: 0.076 µM
[1]
  Papp B→A: 7.3 ×10⁻⁶ cm/s
[6]
  IC50: 4.6 µM
[8]
  solubility: 3.2 µg/mL (≈ 8.93 µM)
[2]
  logD: 3.54
[7]
  solubility: 17.5 µg/mL (≈ 48.8 µM)
[3]
  Papp A→B: 6.5 ×10⁻⁶ cm/s

## N#Cc1c[nH]c2cc(N)ccc12
[5]
  IC50: Not Active

## O=C(Nc1ccccc1)Nc1ccc2c(-c3ccncc3)c[nH]c2c1
[5]
  IC50: Not Active

## Cn1cc(C#N)c2ccc(NC(=O)NOCc3ccccc3)cc21
[4]
  IC50: 1.17 µM
[1]
  Papp B→A: 19.1 ×10⁻⁶ cm/s
[6]
  IC50: 17 µM
[8]
  solubility: 4 µg/mL (≈ 12.5 µM)
[2]
  logD: 2.74
[7]
  solubility: 4.5 µg/mL (≈ 14 µM)
[3]
  Papp A→B: 19.3 ×10⁻⁶ cm/s
